Measured values published in publication PMC10023369 (ACS chemical biology, 2023).
Like-named read-outs stand apart in the source and are kept apart here. Where a SMILES comes first, the peptide text is derived from it. The star is where a group is joined. Cbz = O=C(OCc1ccccc1)*

Tests used:
[1] = target: PRC2 components EED and EZH2^WT/EZH2^Y641N (Homo sapiens, UniProt O75530+P40337); assay: Degradation of PRC2 components by western blot in DB cells; type: cell-based; conditions: for Degradation of EED and EZH2^WT/EZH2^Y641N at 96 hr: DB cells, 3 μM for 96 hr
DB cells [2] = assay: DB cell proliferation analysis; type: cell-based, human; conditions: for Reduction of cell growth compared to DMSO: 0.5 μM, 12 days
Summary of the method: (§1)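 DB cells in RPMI 1640 with 10% FBS (37 °C, 5% CO₂), seeded at 100K cells/mL in 12-well plates. Dosed with 0.01–10 μM or 0.5 μM test compound, or DMSO. Every 3 days, media exchanged, cells split back to seeding density and re-dosed, for up to 12 days. Trypan blue automated counts gave cells/mL and % viability. % proliferation relative to DMSO at each time point; EC50 from four-parameter log(inhibitor) fit.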

H3K27me3 = H3K27me3 levels by western blot in DB cells; type: cell-based, human; conditions: 3 μM for 96 hr
Summary of the method: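 H3K27me3 by western blot: DB cells seeded at 50,000 cells/well and treated with 3 μM test compound or DMSO for 96 hr. PBS-washed cells lysed in Cytobuster with protease inhibitors and benzonase. Samples boiled with reducing Laemmli buffer, separated on 4–15% gels, transferred to PVDF. Densitometry normalized to GAPDH and expressed relative to DMSO.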

tumor growth = conditions: once daily intraperitoneal administration, 150 mg/kg; cited from earlier work
[3] = system: triple negative breast cancer (TNBC) cells; conditions: cited from earlier work
[4] = target: biotinylated EED and His-VHL (Homo sapiens, UniProt O75530+P40337); assay: TR-FRET ternary complex formation assay; type: binding; conditions: EED-biotin and His-VHL, dose response up to 10 μM
Summary of the method: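 Ternary complex TR-FRET: biotinylated EED (residues 1–441, 160 nM) and His-VHL (residues 1–154, 320 nM) with Eu-streptavidin (2 nM) and ULight anti-6xHis (100 nM). Buffer: 20 mM Tris pH 7.5, 150 mM NaCl, Tween 20, 2 mM DTT, 1% DMSO. 10-point three-fold series from 10 μM; 4 h in dark. Read 665/615 ratio (320 nm excitation), minus no-compound wells. Technical triplicates; two independent experiments, standard error.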

EZH2^WT/EZH2^Y641N [5] = conditions: read-out: EZH2^WT/EZH2^Y641N DC50; DB cells; cited from earlier work
[6] = Solubility observed in ternary complex assay; type: physicochemical; conditions: above 10 μM in ternary complex assay
DB cells [7] = assay: DB cell viability; type: cell-based, human; conditions: 12 days, top concentrations tested (5 – 10 μM)
Summary of the method: as §1

EZH2^WT/EZH2^Y641N [8] = assay: EZH2 degradation by western blot in DB cells; type: cell-based, human; conditions: % degradation at 3 μM after 24 hr
Summary of the method: (§2)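 DB cells seeded at 800,000 cells/well and dosed from DMSO stock for 24 hr; dose–response 0.01–3 μM. Cells washed with PBS and lysed in Cytobuster with protease inhibitors and benzonase. Normalized lysate boiled with reducing Laemmli buffer, run on 4–15% gels, blotted to PVDF, detected by fluorescence or ECL. Band densitometry normalized to GAPDH, then to DMSO, gave % degradation; EED quantified from lower ~55 kDa band. DC50 from three-parameter fit; Dmax = % degradation at 3 μM, 24 hr.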

His-tagged EED = His-tagged EED (Homo sapiens, UniProt O75530); assay: EED binding TR-FRET assay; conditions: result in words
Summary of the method: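 EED binding by TR-FRET displacement of a biotinylated EED ligand (15 nM). Mix held EED-6xHis (15 nM), ULight anti-6xHis antibody (10 nM) and Eu-W1024 streptavidin (2 nM). Test compounds run as 10-point dose–response, top final concentration 10 μM. IC50 from three biological replicates ± standard deviation.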

EED = EED (Homo sapiens, UniProt O75530); assay: EED degradation by western blot in DB cells; type: cell-based
Summary of the method: as §2

Caco-2 = Caco-2 permeability assay; type: in vitro ADME
SUZ12 = SUZ12 degradation by western blot in DB cells; type: cell-based, human; conditions: % degradation at 3 μM after 24 hr
Summary of the method: as §2

biotinylated EED and His-VHL, sequence (O75530 whole entry, the tested form may be a part): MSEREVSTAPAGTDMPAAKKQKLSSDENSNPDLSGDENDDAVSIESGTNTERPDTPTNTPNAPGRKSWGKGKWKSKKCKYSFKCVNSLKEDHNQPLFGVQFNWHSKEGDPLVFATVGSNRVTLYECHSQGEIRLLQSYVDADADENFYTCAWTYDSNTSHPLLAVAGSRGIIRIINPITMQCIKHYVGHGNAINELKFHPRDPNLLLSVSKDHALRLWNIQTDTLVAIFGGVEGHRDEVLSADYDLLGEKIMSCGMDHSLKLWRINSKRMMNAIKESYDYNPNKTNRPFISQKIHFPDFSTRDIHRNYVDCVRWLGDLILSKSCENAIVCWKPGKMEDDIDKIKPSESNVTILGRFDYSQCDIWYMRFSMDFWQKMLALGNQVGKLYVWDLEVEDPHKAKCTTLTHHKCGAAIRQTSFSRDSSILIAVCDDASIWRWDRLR
biotinylated EED and His-VHL, sequence (P40337 1-154): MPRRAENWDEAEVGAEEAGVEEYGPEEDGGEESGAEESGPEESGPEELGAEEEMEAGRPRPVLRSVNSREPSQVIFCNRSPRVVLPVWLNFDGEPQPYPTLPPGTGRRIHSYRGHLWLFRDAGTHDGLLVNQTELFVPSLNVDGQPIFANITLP
EED, sequence (O75530 whole entry): as the sequence (O75530 whole entry, the tested form may be a part) above
His-tagged EED, sequence (O75530 whole entry): as the sequence (O75530 whole entry, the tested form may be a part) above

For `CC(C)C[C@@H](C=O)NC(=O)[C@H](CC(C)C)NC(=O)[C@H](CC(C)C)NC(=O)OCc1ccccc1` [MG132] (Cbz-Leu-Leu-Leu-aldehyde), the “Effect of proteasome inhibitor pretreatment on UNC7700 mediated PRC2 degradation” value ([1]; added prior to UNC7700 cell treatment) was “blocks PRC2 degradation”.
For `CCCc1cc(C)[nH]c(=O)c1CNC(=O)c1cc(-c2ccc(N3CCN(C(C)C)CC3)nc2)cc2c1cnn2C(C)C` [UNC1999], the “Reduction of cell growth compared to DMSO” value (“Reduction of cell growth” below) (DB cells [2]) was 28% and the “Decrease in H3K27me3 levels” value (H3K27me3) was 76%.
In the case of `Cc1cc(C)c(CNC(=O)c2cc(-c3ccc(N4CCN(CCNC(=O)CC56CC7CC(CC(C7)C5)C6)CC4)nc3)cc3c2cnn3C(C)C)c(=O)[nH]1` [MS1943], the “Tumor growth in vivo” value (tumor growth) is given as “suppresses tumor growth in vivo” and the “Anti-proliferative effect in TNBC cells” value [3] is given as “anti-proliferative”.
For `Cc1ncsc1-c1ccc(CNC(=O)[C@H]2C[C@@H](O)CN2C(=O)[C@@H](NC(=O)CCCNC(=O)c2ccc(-c3cnc(NCc4ccco4)n4cnnc34)cc2)C(C)(C)C)cc1` [UNC7043], the “Ternary complex TR-FRET signal, in words” value [4] was “do not show any increase in FRET signal”.
For `Cc1ncsc1-c1ccc(CNC(=O)[C@@H]2C[C@@H](O)CN2C(=O)[C@@H](NC(=O)CCCNC(=O)c2ccc(-c3cnc(NCc4ccco4)n4cnnc34)cc2)C(C)(C)C)cc1` [UNC6852], the DC50 (EZH2^WT/EZH2^Y641N [5]) is listed as 670 ± 240 nM, the “Reduction of cell growth” value (DB cells [2]) is listed as 8% and the “PROTAC concentration at maximum peak height of ternary complex TR-FRET signal” value [4] is listed as “around 1 μM”. For the same molecule, the “Ternary complex TR-FRET signal, in words” value [4] was “signs of a bell-shaped curve”, the “Decrease in H3K27me3 levels, in words” value (H3K27me3) was “only a small decrease in H3K27me3 levels” and the “Degradation of EED and EZH2^WT/EZH2^Y641N at 96 hr” value [1] was “substantial degradation of EED and EZH2^WT/EZH2^Y641N”. For the same molecule, the Solubility [6] was “poor solubility observed above this concentration”.
For `CS(=O)(=O)c1ccc(-c2cnc(NCc3ccco3)n3cnnc23)cc1` [EED226], the “Reduction of cell growth” value (DB cells [2]) was 24% and the “Decrease in H3K27me3 levels” value (H3K27me3) was 63%.
In the case of `Cc1ncsc1-c1ccc(CNC(=O)[C@@H]2C[C@@H](O)CN2C(=O)[C@@H](NC(=O)C2CC(NC(=O)c3ccc(-c4cnc(NCc5ccco5)n5cnnc45)cc3)C2)C(C)(C)C)cc1` (stereo partly drawn) [UNC7700], the “Loss in cell viability” value (DB cells [7]) is reported as ~30%, the “EZH2^WT/EZH2^Y641N Dmax” value (EZH2^WT/EZH2^Y641N [8]) is reported as 86% and the “EED binding (TR-FRET IC50)” value (His-tagged EED) is reported as “equally potent binders of EED”. The “Reduction of cell growth” value (DB cells [2]) was 46%, the EC50 (DB cells [2]; read-out: Proliferation EC50 after 9 days, 0.01 – 10 μM, 9 days) was 2600 ± 1900 nM and the EC50 (DB cells [2]; read-out: Proliferation EC50 after 12 days, 0.01 – 10 μM, 12 days) was 790 ± 530 nM. The “PROTAC concentration at maximum peak height of ternary complex TR-FRET signal” value [4] was “around 1 μM”, the “Ternary complex TR-FRET signal, in words” value [4] was “much weaker compared to UNC6852” and the “Decrease in H3K27me3 levels” value (H3K27me3) was 85%. The “EED Dmax” value (EED; % degradation at 3 μM after 24 hr) was 84%, the DC50 (EED; read-out: EED DC50, 24 hr, dose response 0.01–3 μM, western blot) was 111 nM and the “Degradation of EED and EZH2^WT/EZH2^Y641N at 96 hr” value [1] was “complete degradation of EED and EZH2^WT/EZH2^Y641N”. For the same molecule, the Caco-2 permeability (Caco-2) was “below the limit of detection of the assay”, the “Percent recovery in Caco-2 assay” value (Caco-2; from the donor compartment, cell lysate, and assay well) was 79–106% and the “SUZ12 Dmax” value (SUZ12) was 44%.
